Screening data deposited in PubChem BioAssay by several laboratories.
Rows were chosen to be rich in hits. Some 1.8% of all compounds tested hit in one or more screens of this group.
TDP2 inh – TDP2 (human) inhibition, absorbance primary screen. inhibition, % at 12.8 µM. hit rate 0.34% among 370,000. recombinant TDP2, T5PNP hydrolysis, p-nitrophenol absorbance 415 nm. AID 720702. O95551;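 active = inhibition above the mean of all tested compounds plus 3 SD, set per campaign, cut at about 25% in these data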;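 note: 0% = DMSO with enzyme and 100% = buffer with substrate but no TDP2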
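Test system: human TDP2 enzyme; Input: 120 nM TDP2 per well; Buffer or medium: Mg2+-containing Tris-HCl buffer, pH 7.5; Reagent: 5 mM T5PNP; Dosing: 12.8 µM single point, 1% DMSO; Incubation: reaction 2 h, 37 °C; Detection: p-Nitrophenol epi absorbance; Read-out: % inhibition relative to enzyme-containing and enzyme-free wells; Replicates: single well per compound.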
PAD4 inh – blocks human protein arginine deiminase 4 | Q9UM07 | recombinant PAD4, RCA probe fluorescence polarization | inhibition, % at 6.36 µM | hit rate 0.41% among 330,000 | AID 485272;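 active = percent inhibition above a cutoff equal to the mean of all tested compounds plus 3 SD, cut at about 15% in these data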;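 note: 0% = PAD4 with RCA probe and DMSO and 100% = probe without PAD4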
Target sequence (Q9UM07 whole entry, looked up): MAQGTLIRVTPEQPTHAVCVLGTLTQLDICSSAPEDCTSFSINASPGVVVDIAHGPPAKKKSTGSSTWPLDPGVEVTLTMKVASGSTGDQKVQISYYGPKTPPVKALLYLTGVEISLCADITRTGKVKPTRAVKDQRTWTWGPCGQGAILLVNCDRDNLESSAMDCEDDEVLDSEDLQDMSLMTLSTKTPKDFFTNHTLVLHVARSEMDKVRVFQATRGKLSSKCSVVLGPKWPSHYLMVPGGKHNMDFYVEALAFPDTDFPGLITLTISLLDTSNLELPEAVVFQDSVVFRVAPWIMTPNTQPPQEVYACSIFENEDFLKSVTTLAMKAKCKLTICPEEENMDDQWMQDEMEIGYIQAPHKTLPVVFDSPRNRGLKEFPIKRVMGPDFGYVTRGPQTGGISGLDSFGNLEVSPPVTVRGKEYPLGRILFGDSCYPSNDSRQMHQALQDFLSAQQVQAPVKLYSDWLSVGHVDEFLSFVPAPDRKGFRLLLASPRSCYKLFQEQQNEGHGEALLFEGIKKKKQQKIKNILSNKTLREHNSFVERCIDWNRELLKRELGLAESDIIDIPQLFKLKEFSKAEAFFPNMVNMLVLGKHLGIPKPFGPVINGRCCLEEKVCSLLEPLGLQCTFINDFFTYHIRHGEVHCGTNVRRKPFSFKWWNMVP
Fh CTSL1 inh – counter-screen for PFM18AAP inhibitors: inhibitors of F. hepatica cathepsin L1. recombinant F. hepatica cathepsin L1, Z-Leu-Arg-MCA fluorescence. inhibition, % at 5.96 µM. hit rate 0.49% among 300,000;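 active = inhibition above the mean of all tested compounds plus 3 SD, set per screening campaign, cut at about 17% in these data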;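 note: 0% = plate median of test compound wells and 100% = 1 µM Z-Phe-Ala-diazomethylketone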
Apaf1 inhib – inhibitors of human Apaf-1 apoptosome; hit rate 0.71% among 330,000; reconstituted apoptosome caspase-3 activity, DEVD-Rh110 fluorescence; inhibition, % at 20 µM; AID 489030; O14727; active = inhibition of at least 40% at 20 µM;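 note: plate controls were DMSO wells for no effect and DEVD-CHO caspase inhibitor wells for full effect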
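Medium: Hepes buffer, pH 7.5 / System: biochemical Apaf-1 apoptosome reconstitution / Measured by: Rh110 fluorescence, excitation 480 nm, emission 540 nm / Times: compound with Apaf-1, dATP, procaspase-3 30 min, then 50 min reaction, room temperature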
GSTO1 counter – counter-screen for RBBP9 inhibitors: inhibitors of human GSTO1; P78417; recombinant GSTO1, activity-based probe fluorescence polarization; inhibition, % at 5.96 µM; hit rate 1.1% among 300,000;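 active = inhibition above the campaign mean inhibition plus 3 SD, cut at about 35% in these data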;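 note: 0% = GSTO1-1 with DMSO and 100% = wells lacking GSTO1-1 enzyme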
GSTO1 confirm – confirmation of human GSTO1 inhibitors; shares compounds with GSTO1 counter; recombinant GSTO1, probe fluorescence polarization; inhibition, % at 5.96 µM; hit rate 54% among 2,400; AID 2176;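 active = inhibition above the primary screen's cutoff, its mean inhibition plus 3 SD, cut at about 35% in these data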;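 note: loss of polarization as inhibitors block binding of rhodamine sulfonate ester activity probe; 0% = GSTO1 with DMSO and 100% = wells lacking GSTO1 enzyme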
GSTO1 recomb ABPP – inhibitors of recombinant human GSTO1; hit rate 30% among 130; gel ABPP SE-Rh probe fluorescence; inhibition, % at 1 µM; shares compounds with GSTO1 counter;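 active = inhibition of the enzyme GSTO1 above about 75%, limit read from the data; inactive = inhibition below that limit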
Numbers without * were called inactive; nt = no result given.

SMILES	TDP2 inh	PAD4 inh	Fh CTSL1 inh	Apaf1 inhib	GSTO1 counter	GSTO1 confirm	others
COc1ccc(NC(=O)COc2nsnc2N2CCOCC2)cc1	11	-8	1	-8	6	nt
COc1ccc(C(CNC(=O)c2cccc(N(C)C)c2)N2CCCC2)cc1 (stereo not given)	-17	0	2	12	6	nt
O=C(COC(=O)C1CCN(c2ccc(C(F)(F)F)cn2)CC1)c1ccc(Cl)cc1	18	4	5	19	5	nt
Cc1oc(=O)c(NC(=O)c2ccccc2)cc1C(N)=O	2	-1	-4	5	0	nt
O=C(OCc1cn(Cc2cccc(Cl)c2)nn1)N1CCOCC1	9	nt	nt	nt	nt	nt
O=C(CCl)c1ccc2c(c1)CCN2C(=O)C1CCCCC1	13	0	16	-15	42*	64*
Cc1nc2ccc(C(=O)N3CCN(C(=O)OCc4ccccc4)CC3)cc2n1C1CCCC1	6	nt	nt	nt	nt	nt
O=C(OCC(=O)N1CCC(c2ccccc2)=N1)c1ccc([N+](=O)[O-])s1	11	-3	7	52*	58*	29
COc1cc(OC)c(NS(=O)(=O)c2cc(C(=O)OC(C)C(=O)NC3CC3)c(Cl)cc2Cl)cc1Cl (stereo not given)	12	-2	-1	0	46*	66*
O=C(NCc1ccco1)O[C@@H]1CC[C@@]23CCCN2C(=O)CCC[C@H]3C1	-2	nt	nt	nt	nt	nt
COc1cccc(N(C(=O)CCl)C(C(=O)NCCc2ccccc2)c2cccs2)c1 (stereo not given)	3	11	0	nt	94*	95*	GSTO1 recomb ABPP=75*
COc1cccc(-c2nc(CCl)cs2)c1OC	-2	-5	4	-5	61*	99*	GSTO1 recomb ABPP=51
COc1ccc(C(C(=O)NC2CCCCC2)N(C(=O)CCl)c2ccc(C)cc2)cc1 (stereo not given)	-2	3	12	-1	89*	95*	GSTO1 recomb ABPP=88*
N#C/C(=C\c1ccc(O)c(O)c1)C(=O)Nc1cccc2ncccc12	-9	-12	1	2	56*	29
COc1ccc(OC)c(S(=O)(=O)Nc2cccc3ccccc23)c1	1	3	0	-3	-2	nt
C[C@@H]1COc2cccc(N3CCCC3)c2S(=O)(=O)N1	7	nt	nt	nt	nt	nt
CCC(CO)Oc1cc(NC(=O)c2ccc(OC)cc2)c2ncn(C(C)C)c2c1 (stereo not given)	20	3	nt	35	nt	nt
CC(/C=C1\SC(=S)N(NS(=O)(=O)c2ccc(C)cc2)C1=O)=C\c1ccccc1	5	-7	0	1	48*	36*
CCn1nc(C)cc1C(=O)N1CCCC(N2CCN(c3cccc(Cl)c3)CC2)C1 (stereo not given)	4	-3	0	-6	47*	6
O=C1CCCC(O)=C1C=Nc1ccc(O)cc1	0	-7	1	8	60*	2
CN1[C@@H](Cc2ccccc2)COc2cccc(N3CCSCC3)c2S1(=O)=O	2	nt	nt	nt	nt	nt
CC1=CC(C)(C)Nc2ccc(OC(=O)C(Cc3ccccc3)N3C(=O)c4ccccc4C3=O)cc21 (stereo not given)	-4	-4	-8	5	-1	nt
Cc1ccc(N(CC2CO2)S(=O)(=O)c2ccccc2[N+](=O)[O-])cc1 (stereo not given)	9	4	3	-3	87*	97*	GSTO1 recomb ABPP=25
CCc1nc(N2CCN(C(=O)CCl)CC2)c2c3c(sc2n1)CC(C)CC3 (stereo not given)	0	2	13	19	63*	79*	GSTO1 recomb ABPP=51
Cc1ccc(-c2cc(O)cc3sc(=O)oc23)cc1C	-16	7	-3	0	53*	8
SMILES	TDP2 inh	PAD4 inh	Fh CTSL1 inh	Apaf1 inhib	GSTO1 counter	GSTO1 confirm	others
CCS(=O)(=O)NCc1ccc2[nH]c3c(c2c1)CCCC3	nt	-15	6	38	46*	60*
COC(=O)CN1CCN(C(=O)c2csc3ccccc23)CC1	-2	nt	nt	nt	nt	nt
O=c1ccc2cc(S(=O)(=O)N3CCOCC3)ccc2o1	3	3	2	-6	42*	1
CC(=O)OCCC(CC(C)C)NC(=O)[C@H](CC(C)C)NC(=O)OCc1ccccc1 (stereo not given in full)	-8	nt	nt	nt	nt	nt
COc1ccc(CCN(Cc2ccccn2)C(=S)Nc2ccc(C)cc2)cc1OC	-10	0	1	0	-13	nt
O=C(O)CCCN1C(=O)/C(=C\c2ccccc2OCc2ccccc2)SC1=S	-12	-4	3	10	39*	48*
COCCn1c(SCC(=O)N2CCCCCC2)nnc1-c1ccco1	-1	-10	0	7	39*	7
